Test results published in ChEMBL document CHEMBL1821603, “Bivalent bendamustine and melphalan derivatives as anticancer agents” (Eur J Med Chem, 2011).
Active and inactive are the calls of the source. No cut-off for these calls is given here.

Key:
[1] = test system: MCF7; test: Cytotoxicity against human MCF7 cells at 1 uM after 72 hrs by crystal violet staining; type: functional, cell-based
Procedure, shortened: (§1)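 MCF-7 cells in DMEM high glucose with 5% FCS were seeded at 7500 cells/mL and grown 3 days at 37 °C, 5% CO2. Then exposed 72 h to compound added from a DMF or methanol stock. Biomass was read by crystal violet staining of glutardialdehyde-fixed cells, with 70% ethanol extraction and OD at 578 nm, against untreated control and pre-treatment OD. Three runs per substance.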

[2] = test system: MCF7; test: Cytotoxicity against human MCF7 cells at 5 uM after 72 hrs by crystal violet staining; type: functional, cell-based; procedure, shortened: as §1
[3] = test system: MCF7; test: Cytotoxicity against human MCF7 cells at 10 uM after 72 hrs by crystal violet staining; type: functional, cell-based; procedure, shortened: as §1
[4] = test system: MDA-MB-231; test: Antiproliferative activity against human MDA-MB-231 cells after 72 hrs by crystal violet staining; type: functional, cell-based
Procedure, shortened: (§2)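 MCF-7 or MDA-MB-231 cells (ATCC) in DMEM high glucose with 5% FCS, seeded at 7500 cells/mL and grown 3 days at 37 °C, 5% CO2. Compound was added from a DMF or methanol stock and incubated 72 h. Cells were glutardialdehyde-fixed and stained with crystal violet, and the dye was extracted with 70% ethanol for OD 578 nm. T/Ccorr = (T−C0)/(C−C0)×100, where C0 is the OD before treatment. Run 3 times.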

[5] = test system: MCF7; test: Cytostatic effect against human MCF7 cells at 5 uM after 72 hrs by crystal violet staining relative to uncreate control; type: functional, cell-based; procedure, shortened: as §2
[6] = Half life in PBS buffer at pH 7.4; type: physicochemical
[7] = test system: MCF7; test: Cytostatic effect against human MCF7 cells at 10 uM after 72 hrs by crystal violet staining relative to uncreate control; type: functional; procedure, shortened: as §2

| SMILES | Activity [1] | Activity [2] | Activity [3] | Activity [4] | Activity [5] | half-life [6] | T/C [7] |
| --- | --- | --- | --- | --- | --- | --- | --- |
| Cn1c(CCCC(=O)O)nc2cc(N(CCCl)CCCl)ccc21 | inactive | inactive | inactive | Active | – | – | – |
| CC(C)(C)OC(=O)N[C@@H](Cc1ccc(N(CCCl)CCCl)cc1)C(=O)OCCN1C(=O)C=CC1=O | – | – | – | Active | – | – | – |
| Cn1c(CCCC(=O)OCCN2C(=O)C=CC2=O)nc2cc(N(CCCl)CCCl)ccc21 | – | – | – | Active | Active | 10 h | – |
| N[C@@H](Cc1ccc(N(CCCl)CCCl)cc1)C(=O)O [MELPHALAN] | – | – | – | Active | – | – | 20% |
